These results are taken from the RNAGym collection of RNA variant scans (doi:10.1126/science.aae0568).

First the molecules themselves.
B1: tRNA (parent)
chain: GUUCCGUUGGCGUAAUGGUAACGCGUCUCCCUCCUAAGGAGAAGACUGCGGGUUCGAGUCCCGUACGGAACG

This sample holds only a part of the variants without activity.

This data set covers variants of B1. Description: yeast fitness relative to wild type (ratio to wild type); higher = fitter; tRNA-Arg(CCU), competitive growth, 37 C, YPD. A digest of the protocol: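 For this measurement, the tRNA-Arg(CCU) gene was varied by chemical synthesis at a 3% per-site mutation rate across 69 sites, and each variant was placed at the native genomic locus in Saccharomyces cerevisiae. The pooled strains went through a 24-hour competition in YPD at 37°C in six parallel replicates, with amplicons from start and end populations read by 100-nucleotide paired-end sequencing. Darwinian fitness relative to wild type followed from the change in each genotype's frequency. Genotypes needed ≥ 100 starting reads, and estimates < 0.5 were set to 0.5.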
On to U16A C30G A37C, for which the yeast fitness is at most 0.5.

For U16G C27G, the yeast fitness came out at 0.639.

Regarding U16G C29U C55G, the yeast fitness is at most 0.5. U16A G38A C62A A69U: the yeast fitness is at most 0.5. Turning to U16C A40C A57U, the yeast fitness came to 0.575. For the variant U16C U32G C34G U53A G63C, the yeast fitness is at most 0.5.

U16A G41A A69C: the yeast fitness is 0.631. Turning to U16A C49U A69U, the yeast fitness amounted to 0.647. For U16A C55U U59A A65C the value was at most 0.5; for U16C C30U C34G, 0.579. With U16A C31A C33G G38A C66U, the yeast fitness is at most 0.5.

As for U16A C24G C46U G50C C55U A57U C62G A70U, the yeast fitness is at most 0.5. Then U16C C24G U32A G56A, with 0.544; and U16C G48C A57C, with at most 0.5. Turning to U16G A21U A40C G58C A65C C66G, the yeast fitness worked out at 0.515. Take U16G G23C U35C G63A: the yeast fitness was at most 0.5. As for U16A G17A C66G A70U, the yeast fitness turned out to be 0.634. For U16G G44C the value was 0.912; for U16G C34G A42G C49G U64A, at most 0.5.

For U16C C24G G44A C60U G67C, the yeast fitness was at most 0.5. As to U16C U32G G56C G68A, the yeast fitness was at most 0.5. Turning to U16C C46U, the yeast fitness is 1.05.

With U16A G48A, the yeast fitness was determined as 0.896. Then U16A G48C, with 0.967; and U16G C22A A57G, with at most 0.5; and U16C G56A G68A, with 0.69.

For the variant U16C A21G G63C, the yeast fitness is at most 0.5.

With U16A G17C A43U A45C C46A C62G, the yeast fitness is at most 0.5. U16A C30G C34G A42U C66U: the yeast fitness was at most 0.5. As to U16C G67C, the yeast fitness worked out at 0.861.

Turning to U16G C24U U28C A36C U59C A65C, the yeast fitness is at most 0.5. Regarding U16A U32C A37U C49A C60U G68C, the yeast fitness was at most 0.5.

For U16A C34A A40U, the yeast fitness was at most 0.5. For U16C A37C the value was 0.678; for U16C A37U, 0.683. In the case of U16G A42G G48A, the yeast fitness is at most 0.5.

Turning to U16A C31A G51A, the yeast fitness stood at 0.552.

With U16A G17A C22G C61U, the yeast fitness was at most 0.5. For U16C A42G the value was 0.904; for U16A C34G U47A G52C, at most 0.5. Then U16C A20U C30U G39C A45G A69C, with 0.592; and U16A G56A, with 0.875. For the variant U16C U47A G52A, the yeast fitness is at most 0.5. With U16C C33U A57G G63C, the yeast fitness is at most 0.5.

As to U16A C55G C61U, the yeast fitness was at most 0.5. Then U16C U59A C62A G67C, with at most 0.5; and U16C A36G G68A, with 0.556.

U16C U54A C66U: the yeast fitness was at most 0.5.

Consider U16C G25C U53A, for which the yeast fitness was at most 0.5. For U16C C29U C62U, the yeast fitness was 0.508. Then U16A C31A G67U, with at most 0.5; and U16A G17C A43U A45C C46A, with 0.613; and U16C C22U C24U C29U C49U C60U, with at most 0.5. For U16C G44A C49U U54C G56C the value was at most 0.5; for U16A C29U, 0.775. For U16A C30G C34G A42U G52A A57C A65G, the yeast fitness is at most 0.5. Take U16A G44A: the yeast fitness stood at 0.999.

On to U16A G44C, for which the yeast fitness came out at 0.751. U16A U32C A42U: the yeast fitness came to 0.637. Turning to U16G C62U, the yeast fitness came to 0.853.

With U16G G51C A65C, the yeast fitness came out at 0.635. On to U16C U26A, for which the yeast fitness came out at 0.973. In the case of U16C U26C, the yeast fitness was determined as 0.884.

For U16A C62A, the yeast fitness was 0.786. For U16A G18C G48C the value was 0.646. Take U16G A21G C31U: the yeast fitness was determined as 0.985. With U16C C30G, the yeast fitness is 0.708. As for U16C C30A, the yeast fitness came to 0.834. Turning to U16A C34U U54C, the yeast fitness is at most 0.5. Regarding U16G G23A A40U, the yeast fitness is at most 0.5. As for U16A C34A A40U G44A, the yeast fitness is at most 0.5. Consider U16G A20U G38A G67A A69U, for which the yeast fitness was at most 0.5. Take U16A G48C C55G G67C A70U: the yeast fitness amounted to 0.604. For U16A C24U C34A A65G the value was 0.716; for U16C G44A, 1.06. Then U16G G25C C46U G50A, with 0.581; and U16C G18A C24G A45U C62A, with at most 0.5; and U16C C22U C33G C55G, with 0.53.

In the case of U16G C61U A69C, the yeast fitness amounted to 0.644. On to U16A C24G C49G U53C, for which the yeast fitness was at most 0.5. Then U16C A21C A37G A69G A70G, with at most 0.5.

Take U16G C22G U32C: the yeast fitness was found to be 0.767. U16G C61U: the yeast fitness is 0.75.

For the variant U16A C60G G67A, the yeast fitness was at most 0.5. With U16G A42U, the yeast fitness turned out to be 0.994. Turning to U16G G44A C62U, the yeast fitness was found to be 0.652. With U16G G25A U28G C34U G63C, the yeast fitness is at most 0.5. For U16C G51A A65U the value was 0.572; for U16C C33G G39C A69C, at most 0.5. For U16C C24U, the yeast fitness is 0.882.

U16C C24A: the yeast fitness was 0.668.

As to U16C A43G, the yeast fitness amounted to 1.13. In the case of U16G G51A, the yeast fitness is 0.783. Take U16A C49U G67A: the yeast fitness is 0.67.

As to U16C C22U A65U, the yeast fitness was at most 0.5. Consider U16A C29G C31G C62U A69C, for which the yeast fitness is at most 0.5. For U16A G39C, the yeast fitness turned out to be 0.646. Then U16C C60A C62U, with 0.55.

Consider U16A C34A U64C, for which the yeast fitness amounted to 0.513. Then U16C C46G C49U, with 0.731; and U16A C24U C61G A65G, with at most 0.5. Then U16C G50A, with 0.799. Then U16A C33U A45G C49A U53A, with at most 0.5; and U16C G25C C34U U64G, with 0.585; and U16A C60U, with 0.805. Consider U16C U19A U47A C61A, for which the yeast fitness amounted to 0.792.

Consider U16A G17A C34U C66U A70U, for which the yeast fitness is at most 0.5. Then U16A G38C C61U U64C, with at most 0.5; and U16A C29G C30U A40U, with at most 0.5. Turning to U16A C33G C49A, the yeast fitness turned out to be 0.537.

For U16C C29G U53A, the yeast fitness was at most 0.5. With U16G G38A U54C A65U, the yeast fitness is at most 0.5.

U16G A65U: the yeast fitness came out at 0.876. With U16A C22U U26C U54G A65G C66A, the yeast fitness is at most 0.5. Regarding U16C A45G, the yeast fitness was found to be 0.919. U16G G18C A21U: the yeast fitness was determined as 0.59. Take U16A U32A A40C C62U: the yeast fitness was at most 0.5.

As for U16A G18C A20G C22U U54G C55A, the yeast fitness came to 0.512.

For the variant U16A C34A A36C A37G G56C C66A, the yeast fitness is at most 0.5.

Take U16C C24U C30U C62A: the yeast fitness is at most 0.5. Take U16A C24U: the yeast fitness is 1.06. On to U16A C46G, for which the yeast fitness was 0.951. Take U16G A36U: the yeast fitness worked out at 0.589. Then U16C A40U A57C A70U, with 0.585. Regarding U16C A40G C46A, the yeast fitness was found to be 0.712. Then U16C C30U C46A, with 0.768; and U16A G58C, with 0.963. In the case of U16C G25U U32C A69C, the yeast fitness was at most 0.5.

Consider U16C C22U A70U, for which the yeast fitness is 0.572. On to U16A C60G C61G G68C, for which the yeast fitness was at most 0.5.

For U16C C24U C29A C31G C34G, the yeast fitness was at most 0.5. On to U16A G23A C33A A65G, for which the yeast fitness is at most 0.5. U16G C29G G58A: the yeast fitness was 0.59. On to U16C G25A U28C G52C, for which the yeast fitness was at most 0.5. On to U16C U35G G48C C66U, for which the yeast fitness is at most 0.5. As for U16C A36U G63A, the yeast fitness was 0.772. Regarding U16A G39A C46U A57U G67A, the yeast fitness is at most 0.5. As to U16A U19C C61A A65U, the yeast fitness is 0.6. Consider U16C C55G, for which the yeast fitness worked out at 0.669. Regarding U16C C55A, the yeast fitness worked out at 0.664. In the case of U16C C60G A65G, the yeast fitness is at most 0.5.

For the variant U16G G63A, the yeast fitness was 0.937. With U16C G48C, the yeast fitness came to 0.894. For the variant U16C A42C A65U, the yeast fitness stood at 0.585. U16A G50C A65G: the yeast fitness is at most 0.5. As for U16C C66U, the yeast fitness amounted to 0.891.

For the variant U16A C24U G44C C61U C66U, the yeast fitness was at most 0.5. Consider U16A C49U G52A C60A, for which the yeast fitness was at most 0.5.

In the case of U16G C22G A37G A43G G68A, the yeast fitness was at most 0.5. As to U16A G25C G48A U59A, the yeast fitness is at most 0.5. Consider U16A C24G G51A, for which the yeast fitness was at most 0.5. Take U16C C22G C27G U53C C61A G68A: the yeast fitness was at most 0.5. For U16C A40U A65U the value was 0.588. As for U16C A20C A36U C61U, the yeast fitness was at most 0.5. Then U16A C24U C62U, with 0.692; and U16C C24U C30U, with at most 0.5; and U16A G23C U26A C29U A42U G48A G67A, with at most 0.5. In the case of U16A U35A A57G C62G, the yeast fitness is at most 0.5. As for U16A C61A C66U A69C, the yeast fitness was 0.697. As to U16C U26A G67C, the yeast fitness is 0.657. Consider U16G A37G G51C C62G, for which the yeast fitness was at most 0.5. With U16C C31U C33U G63C, the yeast fitness was at most 0.5. Consider U16C G44C C66U, for which the yeast fitness is at most 0.5. For the variant U16A G39C U54C C55U, the yeast fitness was at most 0.5. Turning to U16C C27U C29A A40G A43C G50U, the yeast fitness is at most 0.5. Then U16G C22G A65U, with 0.722; and U16A G17A A20G C22G C61U G68C, with 0.559.
